Published values from different studies.
Converted amounts (≈) assume the structure as drawn.

Compound | test | system | conditions | quantity | value
CC[C@@](O)(c1ccc(C(F)(F)F)c(C#N)c1)c1c2ccn(C3CC3)c(=O)c2nn1C | nephelometry | aqueous buffer | 30 min, pH 6.5 | kinetic solubility | 20 to 40 µM (≈ 8.33 to 16.7 µg/mL)
CCCCC(CC)CNC(=N)NC(=N)NCCCCCCNC(=N)NC(=N)NCC(CC)CCCC (centres unmarked) |  | Caco-2 | 5 µM, 2 h | Papp A→B | < 0.07 ×10⁻⁶ cm/s
Cc1c(C(=O)O)ccc2c3n(nc12)[C@@H]1[C@H](C3)N(CC2CC2)[C@@]2(C(=O)Nc3cc(Cl)ccc32)[C@H]1c1cccc(Cl)c1F |  | male dog, plasma | oral, 2 mg/kg | bioavailability | 109%
CC1(F)CN(C(=O)Cn2c(=O)c(C(=O)NCc3ccc(Cl)cc3)cc3nc(N4CCNC4=O)cnc32)C1 |  | aqueous buffer | 24 h, pH 7.4, 37 °C | thermodynamic solubility | < 1.56 µM
Cn1cncc1[C@@](N)(c1ccc(Cl)cc1)c1ccc2c(c1)c(-c1cccc(Cl)c1)cc(=O)n2C |  | FaSSIF | pH 6.5, 37 °C | solubility | 14.1 µg/mL (≈ 28.8 µM)
C[C@H]1COC2=C1C(=O)C(=O)c1c2ccc2c1CCCC2(C)C |  | PBS | 24 h, pH 4, 25 °C | thermodynamic solubility | 15.8 µg/mL
Cn1nc2c(=O)n(C3CC3)nc(C3CC3)c2c1Cc1ccc(C(F)(F)F)c(F)c1 | nephelometry | aqueous buffer | 30 min, pH 6.5 | kinetic solubility | 6.3 to 12.5 µM (≈ 2.56 to 5.08 µg/mL)
CN1CCN(c2cnc3c(cc(C(=O)NCc4ccc(Cl)cc4)c(=O)n3CC(=O)N3CC(C)(F)C3)n2)C1=O |  | aqueous buffer | 24 h, pH 7.4, 37 °C | thermodynamic solubility | < 1.56 µM
CC(C)C[C@H](NC(=O)[C@@H]1COCCCCCC(=O)NCC(=O)N2CCC[C@H]2C(=O)N1)C(=O)[C@@]1(C)CO1 |  | Caco-2 | 10 µM, 2 h, pH 7.4 | Papp B→A | 7.25 ×10⁻⁶ cm/s
CCn1cc(Cl)c2c(Cc3ccc(N4CCCCC4)nc3)n(C)nc2c1=O | nephelometry | aqueous buffer | 30 min, pH 6.5 | kinetic solubility | 40 to 80 µM (≈ 15.4 to 30.9 µg/mL)
CO[C@]1(C(=O)N[C@@H](C)c2ccc(-n3cc(F)cn3)nc2)CC[C@H](c2nc(C)cc(Nc3cc(C)[nH]n3)n2)CC1 |  |  |  | pKa | 6.71
CC(C)NCC(O)COc1cccc2ccccc12 (centres unmarked) |  | Caco-2 | 5 µM, 2 h | Papp A→B | 18.4 ×10⁻⁶ cm/s
Cn1cncc1[C@@](N)(c1ccc(Cl)cc1)c1ccc2c(c1)c(-c1cccc(Cl)c1)cc(=O)n2C |  | beagle dog, plasma | oral, 10 mg/kg, single dose | bioavailability | 65%
Cn1nc2c(=O)n(C3CC3)ncc2c1[C@](O)(c1ccc(C(F)(F)F)c(Cl)c1)C(F)(F)F | nephelometry | aqueous buffer | 30 min, pH 6.5 | kinetic solubility | 5 to 10 µM (≈ 2.33 to 4.67 µg/mL)
